Assays:
[1] = (§1) Drug metabolism in CD1 mouse adipose assessed as oxidative metabolites formation at 6 mg/kg, ip dosed once daily for 3 days followed by dosing of 1:1 mixtures of 2-(2-Carboxyethyl)-4-methyl-5-propyl-(3-13C-furan)-3-13Ccarboxylateand test compound on day 4 and 5 measured 1 hr post dose on day 5 by HPLC-MS analysis; format: ADME, organism-based, Adipose tissue; settings: in vivo
Summary of the method: (§2)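 Mice received CMPF 6 mg/kg intraperitoneally for three days, then 1:1 labeled/unlabeled CMPF mixtures on days four and five. On day five they were euthanized 1 h post-dose, and plasma, adipose, muscle and liver were collected. Samples were analysed by HPLC-MS, with MS/MS of product ions. Metabolites were identified by the distinctive isotope patterns from the 1:1 label mixture.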

Liver [2] = test: as §1, with “liver” for “adipose”, “glycerol conjugate” for “oxidative metabolites”; format: ADME, organism-based; settings: in vivo; summary of the method: as §2
Plasma [3] = test: (§3) Drug metabolism in CD1 mouse plasma assessed as loss of C2 carboxyl during fragmentation at 6 mg/kg, ip dosed once daily for 3 days followed by dosing of 1:1 mixtures of 2-(2-(Carboxy-13C)ethyl)-4-methyl-5-propylfuran-3-carboxylic-2-13C Acid and test compound on day 4 and 5 measured 1 hr post dose on day 5 by HPLC-MS analysis; format: ADME, organism-based; settings: in vivo
Summary of the method: (§4)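 CMPF given 6 mg/kg i.p. once daily for three days. On days four and five, 1:1 mixtures of stable-isotope-labelled and unlabelled CMPF were dosed. Mice were killed 1 h after the day-five dose. Plasma, adipose, muscle and liver were collected and analysed by HPLC-MS (MS/MS for product ions). Metabolites were identified by their distinctive isotope patterns from the labelled/unlabelled mixture.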

Plasma [4] = test: as §3, with “diacylglycerol conjugate formation” for “loss of C2 carboxyl during fragmentation”; format: ADME, organism-based; settings: in vivo; summary of the method: as §4
CYP3A4 = CYP3A4 (Homo sapiens, UniProt P08684); test: Inhibition of human microsomal CYP3A4 at 10 uM after 3 mins by single quad LC/MS analysis; format: ADME; settings: microsomes
CYP2C9 = CYP2C9 (Homo sapiens, UniProt P11712); test: Inhibition of human microsomal CYP2C9 at 10 uM after 10 mins by single quad LC/MS analysis; format: ADME; settings: microsomes
HEK293 = test: Cytotoxicity against HEK293 cells assessed as fold change in capase3/7 activity by Caspase-Glo 3/7 assay relative to DMSO; format: cell-based; settings: human
[5] = (§5) Drug metabolism in CD1 mouse muscle assessed as diacylglycerol conjugate formation at 6 mg/kg, ip dosed once daily for 3 days followed by dosing of 1:1 mixtures of 2-(2-(Carboxy-13C)ethyl)-4-methyl-5-propylfuran-3-carboxylic-2-13C Acid and test compound on day 4 and 5 measured 1 hr post dose on day 5 by HPLC-MS analysis; format: ADME, organism-based, Muscle tissue; settings: in vivo; summary of the method: as §2
Plasma [6] = test: as §3, with “2-(2-Carboxyethyl)-4-methyl-5-(1-propyl-1-13C)furan-3-carboxylic” for “2-(2-(Carboxy-13C)ethyl)-4-methyl-5-propylfuran-3-carboxylic-2-13C”; format: ADME, organism-based; settings: in vivo; summary of the method: as §4
[7] = AUC in mouse at 1 mg/kg, iv; format: ADME, organism-based; settings: in vivo
[8] = Initial plasma concentration in mouse at 1 mg/kg, iv; format: ADME, organism-based
Summary of the method: (§6)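 Mouse pharmacokinetics after single intravenous CMPF dosing at 1 or 3 mg/kg. Plasma exposure was followed over time to derive AUC, C0, terminal half-life, clearance and volume of distribution.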

[9] = as §1, with “glycerol conjugate” for “oxidative metabolites”; format: ADME, organism-based, Adipose tissue; settings: in vivo; summary of the method: as §2
Plasma [10] = test: (§7) Drug metabolism in CD1 mouse plasma assessed as diacylglycerol conjugate formation at 6 mg/kg, ip dosed once daily for 3 days followed by dosing of 1:1 mixtures of 2-(2-Carboxyethyl)-4-methyl-5-propyl-(3-13C-furan)-3-13Ccarboxylateand test compound on day 4 and 5 measured 1 hr post dose on day 5 by HPLC-MS analysis; format: ADME, organism-based; settings: in vivo; summary of the method: as §4
Liver [11] = test: as §5, with “liver” for “muscle”, “2-(2-Carboxyethyl)-4-methyl-5-(1-propyl-1-13C)furan-3-carboxylic” for “2-(2-(Carboxy-13C)ethyl)-4-methyl-5-propylfuran-3-carboxylic-2-13C”; format: ADME, organism-based; settings: in vivo; summary of the method: as §2
[12] = as §7, with “muscle” for “plasma”, “monoacylglycerol” for “diacylglycerol”; format: ADME, organism-based, Muscle tissue; settings: in vivo; summary of the method: as §2
Liver [13] = test: as §7, with “liver” for “plasma”, “monoacylglycerol” for “diacylglycerol”; format: ADME, organism-based; settings: in vivo; summary of the method: as §2
[14] = Clearance in mouse at 1 mg/kg, iv; format: ADME, organism-based; settings: in vivo
[15] = (§8) Drug metabolism in CD1 mouse muscle assessed as oxidative metabolites formation at 6 mg/kg, ip dosed once daily for 3 days followed by dosing of 1:1 mixtures of 2-(2-Carboxyethyl)-4-methyl-5-(1-propyl-1-13C)furan-3-carboxylic Acid and test compound on day 4 and 5 measured 1 hr post dose on day 5 by HPLC-MS analysis; format: ADME, organism-based, Muscle tissue; settings: in vivo; summary of the method: as §4
Plasma [16] = test: as §8, with “plasma” for “muscle”; format: ADME, organism-based; settings: in vivo; summary of the method: as §4
[17] = as §3, with “muscle” for “plasma”, “2-(2-Carboxyethyl)-4-methyl-5-(1-propyl-1-13C)furan-3-carboxylic” for “2-(2-(Carboxy-13C)ethyl)-4-methyl-5-propylfuran-3-carboxylic-2-13C”; format: ADME, organism-based, Muscle tissue; settings: in vivo; summary of the method: as §2
Liver [18] = test: (§9) Drug metabolism in CD1 mouse liver assessed as monoacylglycerol conjugate formation at 6 mg/kg, ip dosed once daily for 3 days followed by dosing of 1:1 mixtures of 2-(2-Carboxyethyl)-4-methyl-5-(1-propyl-1-13C)furan-3-carboxylic Acid and test compound on day 4 and 5 measured 1 hr post dose on day 5 by HPLC-MS analysis; format: ADME, organism-based; settings: in vivo; summary of the method: as §2
Plasma [19] = test: as §5, with “plasma” for “muscle”, “monoacylglycerol” for “diacylglycerol”; format: ADME, organism-based; settings: in vivo; summary of the method: as §4
[20] = Volume of distribution in mouse at 3 mg/kg, iv; format: ADME, organism-based; settings: in vivo; summary of the method: as §6
[21] = as §5, with “adipose” for “muscle”; format: ADME, organism-based, Adipose tissue; settings: in vivo; summary of the method: as §2
[22] = as §7, with “muscle” for “plasma”, “glycerol” for “diacylglycerol”; format: ADME, organism-based, Muscle tissue; settings: in vivo; summary of the method: as §2
Liver [23] = test: as §5, with “liver” for “muscle”, “glycerol” for “diacylglycerol”; format: ADME, organism-based; settings: in vivo; summary of the method: as §2
[24] = Clearance in mouse at 3 mg/kg, iv; format: ADME, organism-based; settings: in vivo
Plasma [25] = test: as §1, with “plasma” for “adipose”; format: ADME, organism-based; settings: in vivo; summary of the method: as §4
[26] = as §7, with “adipose” for “plasma”; format: ADME, organism-based, Adipose tissue; settings: in vivo; summary of the method: as §2
[27] = as §9, with “adipose” for “liver”, “glycerol” for “monoacylglycerol”; format: ADME, organism-based, Adipose tissue; settings: in vivo; summary of the method: as §2
[28] = as §1, with “2-(2-(Carboxy-13C)ethyl)-4-methyl-5-propylfuran-3-carboxylic-2-13C Acid and” for “2-(2-Carboxyethyl)-4-methyl-5-propyl-(3-13C-furan)-3-13Ccarboxylateand”; format: ADME, organism-based, Adipose tissue; settings: in vivo; summary of the method: as §2

CYP3A4, sequence (P08684 whole entry): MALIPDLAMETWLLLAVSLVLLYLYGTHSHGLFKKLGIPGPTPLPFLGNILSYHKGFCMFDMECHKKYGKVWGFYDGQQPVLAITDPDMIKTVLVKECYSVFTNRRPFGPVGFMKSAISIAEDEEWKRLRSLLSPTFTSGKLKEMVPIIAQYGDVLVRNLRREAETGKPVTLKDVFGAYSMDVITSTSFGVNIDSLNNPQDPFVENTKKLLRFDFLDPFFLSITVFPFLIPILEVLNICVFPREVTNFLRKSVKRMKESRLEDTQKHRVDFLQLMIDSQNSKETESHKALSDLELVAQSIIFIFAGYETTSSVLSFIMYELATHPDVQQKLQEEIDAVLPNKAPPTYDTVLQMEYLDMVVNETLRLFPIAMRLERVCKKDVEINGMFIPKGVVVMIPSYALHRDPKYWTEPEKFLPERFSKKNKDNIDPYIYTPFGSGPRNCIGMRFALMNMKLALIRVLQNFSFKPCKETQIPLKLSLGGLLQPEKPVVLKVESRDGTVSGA
CYP2C9, sequence (P11712 whole entry): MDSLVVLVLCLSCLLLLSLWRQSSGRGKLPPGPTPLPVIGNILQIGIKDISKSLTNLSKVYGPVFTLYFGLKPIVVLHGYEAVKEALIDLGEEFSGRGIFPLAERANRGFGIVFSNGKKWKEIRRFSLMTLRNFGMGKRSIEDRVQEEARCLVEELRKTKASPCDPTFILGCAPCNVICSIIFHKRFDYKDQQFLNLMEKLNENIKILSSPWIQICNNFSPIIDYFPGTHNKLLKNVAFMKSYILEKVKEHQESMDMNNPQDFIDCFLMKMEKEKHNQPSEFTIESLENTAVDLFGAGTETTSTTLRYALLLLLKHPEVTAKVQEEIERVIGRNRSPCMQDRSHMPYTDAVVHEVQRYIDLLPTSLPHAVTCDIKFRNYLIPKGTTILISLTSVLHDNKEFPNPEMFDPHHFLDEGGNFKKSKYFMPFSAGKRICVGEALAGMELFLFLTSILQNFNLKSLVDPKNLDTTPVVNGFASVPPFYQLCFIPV

- Drug metabolism [1]: Metabolite_Notdetected
- Drug metabolism (Liver [2]): Metabolite_Notdetected
- Drug metabolism (Plasma [3]): Metabolite_Detected
- Drug metabolism (Plasma [4]): Metabolite_Notdetected
- inhibition at 0.05 h, 10 µM (CYP3A4): 0%
- inhibition at 10 min, 10 µM (CYP2C9): 0%
- Drug metabolism [5]: Metabolite_Notdetected
- Drug metabolism (Plasma [6]): Metabolite_Detected
- AUC [7]: 89.3 µM·h
- C0 [8]: 53.3 µM
- Drug metabolism [9]: Metabolite_Notdetected
- Drug metabolism (Plasma [10]): Metabolite_Notdetected
- Drug metabolism (Liver [11]): Metabolite_Notdetected
- Drug metabolism [12]: Metabolite_Notdetected
- Drug metabolism (Liver [13]): Metabolite_Notdetected
- clearance [14]: 0.66 mL/min/kg
- Drug metabolism [15]: Metabolite_Notdetected
- Drug metabolism (Plasma [16]): Metabolite_Notdetected
- Drug metabolism [17]: Metabolite_Detected
- Drug metabolism (Liver [18]): Metabolite_Notdetected
- Drug metabolism (Plasma [19]): Metabolite_Notdetected
- Vd [20]: 0.2 L/kg
- Drug metabolism [21]: Metabolite_Notdetected
- Drug metabolism [22]: Metabolite_Notdetected
- Drug metabolism (Liver [23]): Metabolite_Notdetected
- clearance [24]: 0.85 mL/min/kg
- Drug metabolism (Plasma [25]): Metabolite_Notdetected
- Drug metabolism [26]: Metabolite_Notdetected
- Drug metabolism [27]: Metabolite_Notdetected
- Drug metabolism [28]: Metabolite_Notdetected
Compound: CCCc1oc(CCC(=O)O)c(C(=O)O)c1C
- fold change (FC) (HEK293): 0.8 to 1.1

Reference: ChEMBL document CHEMBL4004837, “Synthesis and Characterization of Urofuranoic Acids: In Vivo Metabolism of 2-(2-Carboxyethyl)-4-methyl-5-propylfuran-3-carboxylic Acid (CMPF) and Effects on in Vitro Insulin Secretion” (J Med Chem, 2017)
